Laboratory results from ChEMBL document CHEMBL5661974, “Pharmacologic characterization of a potent inhibitor of class I phosphatidylinositide 3-kinases” (Cancer Res, 2007).
Active and inactive are the calls of the source. No cut-off for these calls is given here.

How the values were obtained:
[1] = tested on: HCT-116; assay: Antitumor activity against PIK3CA mutant human HCT-116 cells xenografted female Ncr model assessed as T/C at 30 mg/kg, ip administered once a daily for 21 days relative to control; format: functional; conditions: time 21 day
[2] = tested on: A2780; assay: Antiproliferative activity against human A2780 cells harboring PI3KCA/PTEN mutant assessed as cell growth inhibition incubated for 96 hrs by SRB assay; format: functional
[3] = Tmax in BALB/C mouse liver at 2.5 mg/kg, iv by LC-MS/MS analysis; format: ADME, organism-based
Summary of the method: (§1)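 Female BALB/c mice, 6–8 weeks old, given 2.5 mg/kg i.v. in 10% DMSO, 0.5% Tween 20 in saline. Plasma came from serial bleeds; tissues were homogenized in 2 or 3 volumes PBS. Samples were methanol-precipitated with an analogue internal standard, then LC-MS/MS by multiple reaction monitoring against an 8-point external calibration of 2–20,000 nmol/L. Parameters came from WinNonlin noncompartmental analysis, model 201 for plasma and model 200 for tissues.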

[4] = Cmax in BALB/C mouse spleen at 2.5 mg/kg, iv by LC-MS/MS analysis; format: ADME, organism-based; summary of the method: as §1
[5] = tested on: OVCAR-3; assay: Antitumor activity against human OVCAR-3 cells xenografted female Ncr model assessed as T/C at 30 mg/kg, ip administered daily for 15 days relative to control; format: functional; conditions: time 15 day
[6] = tested on: MDA-MB-468; assay: Antitumor activity against PTEN null human MDA-MB-468 cells xenografted female Ncr model assessed as body weight loss at 30 mg/kg, ip administered once a daily for 14 days relative to control; conditions: time 14 day
[7] = Tmax in BALB/C mouse kidney at 2.5 mg/kg, iv by LC-MS/MS analysis; format: ADME, organism-based; summary of the method: as §1
[8] = tested on: IGROV-1; assay: Antitumor activity against PIK3CA mutant human IGROV-1 cells xenografted female Ncr model assessed as T/C at 70 mg/kg, ip administered once a daily for 14 days relative to control; format: functional; conditions: time 14 day
[9] = Tmax in BALB/C mouse plasma at 50 mg/kg, ip by LC-MS/MS analysis; format: ADME, organism-based; conditions: in vivo
Summary of the method: (§2)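 Female BALB/c mice, 6–8 weeks old, dosed i.p. at 50 mg/kg in 20% […] β-cyclodextrin in saline, 0.1 mL/10 g. Serial blood samples; plasma was methanol-precipitated with an analogue internal standard. LC-MS/MS multiple reaction monitoring, external calibration 2–20,000 nmol/L. Noncompartmental analysis, model 200.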

[10] = Cmax in BALB/C mouse kidney at 2.5 mg/kg, iv by LC-MS/MS analysis; format: ADME, organism-based; summary of the method: as §1
[11] = tested on: U-87 MG; assay: Inhibition of recombinant PI3K in human U-87MG cells assessed as phosphorylation of AKT at Thr308 at 5 times of GI50 concentration within 15 mins treatment by immunoblot analysis; format: cell-based
[12] = Tmax in BALB/C mouse spleen at 2.5 mg/kg, iv by LC-MS/MS analysis; format: ADME, organism-based; summary of the method: as §1
[13] = Cmax in BALB/C mouse plasma at 50 mg/kg, ip by LC-MS/MS analysis; format: ADME, organism-based; conditions: in vivo; summary of the method: as §2
[14] = AUClast in BALB/C mouse liver at 2.5 mg/kg, iv by LC-MS/MS analysis; format: ADME, organism-based; summary of the method: as §1
[15] = tested on: U-87 MG; assay: Antiproliferative activity against human U-87MG cells harboring PTEN deletion assessed as cell growth inhibition incubated for 96 hrs by SRB assay; format: functional, U-87MG ATCC
[16] = tested on: OVCAR-3; assay: Antitumor activity against human OVCAR-3 cells xenografted female Ncr model assessed as T/C at 15 mg/kg, ip administered daily for 15 days relative to control; format: functional; conditions: time 15 day
[17] = AUClast in BALB/C mouse spleen at 2.5 mg/kg, iv by LC-MS/MS analysis; format: ADME, organism-based; summary of the method: as §1
[18] = Half life in BALB/C mouse spleen at 2.5 mg/kg, iv by LC-MS/MS analysis; format: ADME, organism-based; summary of the method: as §1
[19] = tested on: U-87 MG; assay: Antitumor activity against human U-87MG cells xenografted female Ncr model assessed as ratio of p-AKT Ser473/total AKT at 100 mg/kg, ip by 30 to 60 mins after dosing by electrochemiluminescent immunoassay relative to control; format: functional, U-87MG ATCC; conditions: time 30-60 min
[20] = Drug metabolism in mouse microsomes incubated for 30 mins by LC-MS/MS analysis; format: ADME, Microsome; conditions: read-out: Drug metabolism
Summary of the method: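 Mouse or human microsomes incubated 30 min with inhibitor at 1 or 10 μmol/L. Metabolite detection by LC-MS/MS on an ion trap, with a 10–90% methanol gradient over 6 min and scan range 50–1,000 amu.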

[21] = tested on: MDA-MB-468; assay: Antitumor activity against PTEN null human MDA-MB-468 cells xenografted female Ncr model assessed as body weight loss at 30 mg/kg, ip administered twice a daily for 14 days relative to control; conditions: time 14 day
[22] = tested on: MDA-MB-468; assay: Antitumor activity against PTEN null human MDA-MB-468 cells xenografted female Ncr model assessed as T/C at 70 mg/kg, ip administered once a daily for 40 days relative to control; format: functional; conditions: time 40 day
[23] = tested on: PC-3; assay: Antitumor activity against PTEN null human PC-3 cells xenografted male Ncr model assessed as body weight loss at 30 mg/kg, ip administered twice a daily for 14 days relative to control; conditions: time 14 day
[24] = tested on: HCT-116; assay: Antitumor activity against PIK3CA mutant human HCT-116 cells xenografted female Ncr model assessed as body weight loss at 30 mg/kg, ip administered twice a daily for 14 days relative to control; conditions: time 14 day
[25] = tested on: U-87 MG; assay: Inhibition of cell migration in human U-87MG cells at 50 nmol/L incubated for 16 to 24 hrs by transwell assay relative to control; format: functional, U-87MG ATCC; conditions: time 16-24 hrs
[26] = Inhibition of recombinant PI3K in human U2OS cells expressing GFP-tagged FKHR assessed as redistribution of cytoplasm to the nucleus before IGF-1 stimulation by fluorescence assay; format: cell-based
Summary of the method: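 U2OS cells expressing GFP-FKHR, cultured in 0.7% serum, treated with inhibitor before IGF-1 stimulation. Nuclear redistribution of GFP was monitored by automated fluorescence imaging, and IC50 was taken from concentration-response curves; Z' above 0.5.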

[27] = tested on: MDA-MB-468; assay: Antiproliferative activity against human MDA-MB-468 cells harboring PTEN deletion assessed as cell growth inhibition incubated for 96 hrs by SRB assay; format: functional
[28] = Half life in BALB/C mouse kidney at 2.5 mg/kg, iv by LC-MS/MS analysis; format: ADME, organism-based; summary of the method: as §1
[29] = Inhibition of recombinant human PI3K in cricetulus griseus CHO cells expressing GFP-tagged PDK1 assessed as translocation to the plasma membrane following IGF-1 stimulation by fluorescence assay
Summary of the method: (§3)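 CHO cells expressing GFP-tagged AKT1, AKT2, AKT3 or PDK1, held in 0.05% serum with 0.1% BSA and stimulated with 100 nmol/L IGF-1. Plasma-membrane translocation was read by automated fluorescence imaging, with IC50 from concentration-response curves; Z' above 0.5.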

[30] = Inhibition of recombinant human PI3K in cricetulus griseus CHO cells expressing GFP-tagged AKT3 assessed as translocation to the plasma membrane following IGF-1 stimulation by fluorescence assay; summary of the method: as §3

Oc1cccc(-c2nc(N3CCOCC3)c3oc4ncccc4c3n2)c1 [PI-103]
T/C [1]: 98.6%
GI50 [2]: 500 nM
Tmax [3]: 4.98 min
Cmax [4]: 1360 nM
T/C [5]: 62%
Body weight loss [6]: <15%
Tmax [7]: 4.98 min
T/C [8]: 74.7%
Tmax [9]: 15 min
Cmax [10]: 2020 nM
inhibition [11]: Active
Tmax [12]: 4.98 min
Cmax [13]: 6680 nM
AUC(0-t) [14]: 0.801 µM·h
GI50 [15]: 180 nM
T/C [16]: 61%
AUC(0-t) [17]: 0.406 µM·h
half-life [18]: 78 min
Activity [19]: ~50%
metabolised at 0.5 h [20]: > 70%
Body weight loss [21]: <15%
T/C [22]: 47.2%
Body weight loss [23]: <15%
Body weight loss [24]: <15%
inhibition at 0.05 µM [25]: 44%
IC50 [26]: 30 nM
GI50 [27]: 690 nM
half-life [28]: 54 min
IC50 [29]: 66 nM
IC50 [30]: 11 nM
